How the values were obtained:
HDAC11 = molecular target: T1, HDAC11 (Homo sapiens, UniProt Q96DB2); assay: Enzymatic HDAC fluorogenic assay, HDAC11; format: biochemical
T1 sequence (Q96DB2 1-347): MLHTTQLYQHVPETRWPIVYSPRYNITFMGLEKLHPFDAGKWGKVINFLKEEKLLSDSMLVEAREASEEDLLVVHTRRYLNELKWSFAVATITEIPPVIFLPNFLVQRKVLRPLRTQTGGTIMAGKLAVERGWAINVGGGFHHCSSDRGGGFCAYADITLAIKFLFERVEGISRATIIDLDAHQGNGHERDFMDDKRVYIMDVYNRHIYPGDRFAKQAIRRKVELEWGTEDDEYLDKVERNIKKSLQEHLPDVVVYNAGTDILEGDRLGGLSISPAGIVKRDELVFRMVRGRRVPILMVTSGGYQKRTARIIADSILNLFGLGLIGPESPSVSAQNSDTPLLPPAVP

MDA-MB-231 cells [1] = assay: Western blot of acetylation status and HDAC expression; format: cell-based, human; details: 24 hours
In short: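 MDA-MB-231 cells were treated 24 hours with test compound at 50–500 μM, with DMSO as negative control. Cells were lysed on ice in RIPA buffer (pH 7.6) with protease and phosphatase inhibitors. Protein (30 µg/lane) was run on SDS-PAGE and blotted to PVDF, then blocked in 5% skim milk/TBST. Antibodies against Ac-α-tubulin (Lys40), α-tubulin, Ac-histone H3 (Lys9), H3, HDAC1, HDAC6 and GAPDH were applied overnight, followed by HRP secondary and ECL detection.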

HDAC1 = HDAC1 (Homo sapiens, UniProt Q13547); assay: Enzymatic HDAC fluorogenic assay, HDAC1; format: biochemical
MDA-MB-231 cells [2] = assay: Assessment of cell morphology; format: cell-based, human; details: 24 hours, dose-dependent, most significant at 300 to 500 μM
HDAC6 = molecular target: T2, HDAC6 (Homo sapiens, UniProt Q9UBN7); assay: Enzymatic HDAC fluorogenic assay, HDAC6; format: biochemical
T2 sequence (Q9UBN7 1-1215): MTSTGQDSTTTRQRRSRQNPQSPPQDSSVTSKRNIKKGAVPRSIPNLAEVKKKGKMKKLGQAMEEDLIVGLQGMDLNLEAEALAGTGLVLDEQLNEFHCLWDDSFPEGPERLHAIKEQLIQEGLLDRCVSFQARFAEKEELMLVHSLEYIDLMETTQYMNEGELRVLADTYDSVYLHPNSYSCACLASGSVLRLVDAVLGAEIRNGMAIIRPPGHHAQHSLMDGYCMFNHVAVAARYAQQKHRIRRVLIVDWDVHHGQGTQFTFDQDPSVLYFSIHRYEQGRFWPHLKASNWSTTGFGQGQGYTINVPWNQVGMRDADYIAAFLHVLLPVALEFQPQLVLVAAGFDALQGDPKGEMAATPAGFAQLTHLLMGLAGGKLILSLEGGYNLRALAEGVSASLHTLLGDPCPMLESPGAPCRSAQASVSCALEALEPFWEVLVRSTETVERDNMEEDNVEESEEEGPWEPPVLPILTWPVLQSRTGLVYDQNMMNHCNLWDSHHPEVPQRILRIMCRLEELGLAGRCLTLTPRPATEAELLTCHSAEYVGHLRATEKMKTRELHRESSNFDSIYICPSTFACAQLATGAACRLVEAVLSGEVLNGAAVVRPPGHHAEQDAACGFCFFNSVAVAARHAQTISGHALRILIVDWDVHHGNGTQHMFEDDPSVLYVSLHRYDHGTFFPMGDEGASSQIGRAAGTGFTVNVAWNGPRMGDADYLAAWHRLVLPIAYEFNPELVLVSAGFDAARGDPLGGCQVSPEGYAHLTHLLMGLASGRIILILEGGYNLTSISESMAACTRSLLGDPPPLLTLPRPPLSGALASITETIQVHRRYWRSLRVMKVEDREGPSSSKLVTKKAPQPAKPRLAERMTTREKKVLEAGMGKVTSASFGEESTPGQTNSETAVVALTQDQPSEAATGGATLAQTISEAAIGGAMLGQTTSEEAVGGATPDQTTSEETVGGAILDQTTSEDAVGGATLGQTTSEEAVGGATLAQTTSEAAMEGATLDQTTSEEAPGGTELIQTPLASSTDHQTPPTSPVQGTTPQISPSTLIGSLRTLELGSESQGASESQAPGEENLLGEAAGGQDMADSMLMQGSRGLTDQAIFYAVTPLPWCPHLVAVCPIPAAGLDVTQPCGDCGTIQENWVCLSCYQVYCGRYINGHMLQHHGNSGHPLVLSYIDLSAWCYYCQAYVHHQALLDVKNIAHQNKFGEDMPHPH

HDAC2 = HDAC2 (Homo sapiens, UniProt Q92769); assay: Enzymatic HDAC fluorogenic assay, HDAC2; format: biochemical
HDAC3 = HDAC3 (Homo sapiens, UniProt O15379); assay: Enzymatic HDAC fluorogenic assay, HDAC3; format: biochemical
MDA-MB-231 cells [3] = assay: Cell proliferation assay; format: cell-based, human; details: for impaired MDA-MB-231 cell growth: 3 days; for anti-proliferative activity (in words): 1, 2 and 3 days
HDAC4 = HDAC4 (Homo sapiens, UniProt P56524); assay: Enzymatic HDAC fluorogenic assay, HDAC4; format: biochemical
Chain of HDAC4 (P56524 627-1084 limits assumed): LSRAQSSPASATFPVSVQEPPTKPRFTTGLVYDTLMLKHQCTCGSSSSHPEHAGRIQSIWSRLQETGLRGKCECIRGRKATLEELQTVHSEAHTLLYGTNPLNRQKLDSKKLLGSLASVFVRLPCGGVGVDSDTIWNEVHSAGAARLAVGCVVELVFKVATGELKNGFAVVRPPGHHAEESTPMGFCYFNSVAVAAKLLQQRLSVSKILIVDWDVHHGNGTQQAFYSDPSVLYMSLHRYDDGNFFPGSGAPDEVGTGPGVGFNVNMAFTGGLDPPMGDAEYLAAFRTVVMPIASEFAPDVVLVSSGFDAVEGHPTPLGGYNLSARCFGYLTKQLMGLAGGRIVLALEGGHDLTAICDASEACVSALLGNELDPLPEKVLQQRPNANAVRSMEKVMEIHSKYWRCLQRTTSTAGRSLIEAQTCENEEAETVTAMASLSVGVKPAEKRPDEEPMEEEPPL

Chain of HDAC2 (Q92769 whole entry): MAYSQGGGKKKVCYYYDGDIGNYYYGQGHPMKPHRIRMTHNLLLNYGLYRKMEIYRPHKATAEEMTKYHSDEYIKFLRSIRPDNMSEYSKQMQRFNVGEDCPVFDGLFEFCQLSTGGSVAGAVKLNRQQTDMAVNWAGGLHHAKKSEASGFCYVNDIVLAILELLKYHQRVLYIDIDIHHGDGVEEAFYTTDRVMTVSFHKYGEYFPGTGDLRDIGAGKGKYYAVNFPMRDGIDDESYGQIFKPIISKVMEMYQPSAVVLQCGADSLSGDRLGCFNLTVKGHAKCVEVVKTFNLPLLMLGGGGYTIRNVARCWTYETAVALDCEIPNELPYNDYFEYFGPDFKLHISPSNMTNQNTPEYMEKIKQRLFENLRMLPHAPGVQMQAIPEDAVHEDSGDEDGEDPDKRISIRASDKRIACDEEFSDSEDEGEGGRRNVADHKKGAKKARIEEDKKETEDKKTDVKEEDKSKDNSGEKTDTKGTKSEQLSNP
Chain of HDAC1 (Q13547 whole entry): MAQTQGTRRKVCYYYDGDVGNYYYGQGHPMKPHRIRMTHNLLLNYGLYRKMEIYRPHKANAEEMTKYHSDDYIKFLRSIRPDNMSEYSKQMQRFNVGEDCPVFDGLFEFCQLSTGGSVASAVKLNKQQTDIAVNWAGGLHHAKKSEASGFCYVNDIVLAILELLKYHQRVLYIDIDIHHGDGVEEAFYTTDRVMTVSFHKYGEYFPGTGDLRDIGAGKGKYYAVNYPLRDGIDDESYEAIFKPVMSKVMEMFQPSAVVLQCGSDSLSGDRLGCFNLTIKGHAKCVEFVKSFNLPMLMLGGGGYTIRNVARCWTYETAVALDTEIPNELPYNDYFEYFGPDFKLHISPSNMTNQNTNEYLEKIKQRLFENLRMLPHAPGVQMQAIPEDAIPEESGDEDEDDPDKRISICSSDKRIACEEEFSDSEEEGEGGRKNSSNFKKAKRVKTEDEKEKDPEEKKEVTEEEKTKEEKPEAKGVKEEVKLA
Chain of HDAC3 (O15379 whole entry): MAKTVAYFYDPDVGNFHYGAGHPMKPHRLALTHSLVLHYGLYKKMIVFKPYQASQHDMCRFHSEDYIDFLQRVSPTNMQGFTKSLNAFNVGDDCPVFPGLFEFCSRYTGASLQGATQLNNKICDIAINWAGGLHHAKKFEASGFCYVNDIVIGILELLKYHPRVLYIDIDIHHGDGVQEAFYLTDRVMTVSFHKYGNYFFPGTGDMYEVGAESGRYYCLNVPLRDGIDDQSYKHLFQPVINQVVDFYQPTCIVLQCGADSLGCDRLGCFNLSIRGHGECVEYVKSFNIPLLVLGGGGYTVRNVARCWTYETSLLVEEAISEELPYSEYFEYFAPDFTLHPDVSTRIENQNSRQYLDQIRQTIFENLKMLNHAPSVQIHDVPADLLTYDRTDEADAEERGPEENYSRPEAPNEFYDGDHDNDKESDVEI
Chain of HDAC3 (Q9Y618 395-489 partner limits assumed): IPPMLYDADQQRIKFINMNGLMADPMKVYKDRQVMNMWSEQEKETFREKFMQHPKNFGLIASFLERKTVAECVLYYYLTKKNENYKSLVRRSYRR

Compound | IC50 (HDAC11) [µM] | inhibition of class IV HDAC (in words) (HDAC11) | expression level of HDAC6 (MDA-MB-231 cells [1]; 500 μM) | expression level of HDAC6 (MDA-MB-231 cells [1]; 50 to 500 μM) | acetylation of α-tubulin (MDA-MB-231 cells [1]; concentrations ranging from 300 to 500 μM) | acetylation of Histone H3 (MDA-MB-231 cells [1]; up to 300 μM concentration) | IC50 (HDAC1) [µM] | morphological changes in cells (MDA-MB-231 cells [2]) | IC50 (HDAC6) [µM] | inhibition of class IIb HDAC (in words) (HDAC6) | IC50 (HDAC2) [µM] | IC50 (HDAC3) [µM] | impaired MDA-MB-231 cell growth (MDA-MB-231 cells [3]; 500 μM) [%] | impaired MDA-MB-231 cell growth (MDA-MB-231 cells [3]; 1000 μM) [%] | anti-proliferative activity (in words) (MDA-MB-231 cells [3]; concentrations from 300 to 1000 μM) | anti-proliferative activity (in words) (MDA-MB-231 cells [3]; up to 100 μM concentration) | IC50 (HDAC4) [µM] | inhibition of class IIa HDAC (in words) (HDAC4) | inhibition of class IV HDAC11 (in words) (HDAC11; up to 100 μM concentration)
O=C(CCCCCNC(=O)c1ccccc1O)Nc1ccccc1 [Compound 5, 2-Hydroxy-N-(6-oxo-6-(phenylamino)hexyl)benzamide] | > 100 | failed to inhibit | significantly depleted the expression level of HDAC6 | decreased the expression level of HDAC6 in a dose-dependent manner | promoted the acetylation of α-tubulin | dose-dependently increased the acetylation of Histone H3 | 22.2 ± 2.69 | more elongated and spindle-shaped | > 100 | failed to inhibit | 27.3 ± 3.71 | 7.9 ± 2.57 | 64 | 81 | mediocre dose- and time-dependent anti-proliferative activity | no anti-proliferative activity | > 100 | failed to inhibit | –
O=C(CCCCCCC(=O)Nc1ccccc1)NO [SAHA, Vorinostat, reference compound] | – | – | – | – | – | – | – | – | – | – | – | – | – | – | – | – | – | – | no inhibition
